# According to PubChem BioAssay:
# Values without a mark were called inactive. Active and inactive are the calls of the source.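 The calls were made as follows, unless noted: active = growth inhibition above a set limit, 3 SD over mean compound inhibition, in both replicates (cut at about 43% in these data); inconclusive = above the limit in only one replicate; inactive = at or below the limit in both replicates.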
# Assay: OD615 S. cerevisiae growth inhibition, permissive medium, pilot counter-assay, permissive growth control for S. cerevisiae lifespan shortening project (AID 705;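 active = growth inhibition above 25% in both replicates, a cutoff set 3 SD above the mean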)
# Conditions: OD615, 24 h, at 10 µM, hits give high values
# Procedure, shortened: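 System – S. cerevisiae with engineered DeaD lifespan system · Buffer or medium – SC raffinose/galactose permissive medium · Schedule – cells pre-grown 4 h, then 24 h compound exposure, 30 °C humidified · Technique – culture turbidity as optical density at 615 nm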
row,Structure (SMILES),growth inhibition
1,COc1ccc(S(=O)(=O)N(C)c2c(C)n(C)n(-c3ccccc3)c2=O)cc1OC,-5.13%
2,CCCC(=O)NCCCc1nc2ccccc2n1CCC,-2.54%
3,COc1ccccc1C(=O)n1nc(C)cc1C,-3.16%
4,CC1CCCCN1Cc1nc2c(c(=O)n(C)c(=O)n2C)n1Cc1c(F)cccc1Cl (centres undefined),1.95%
5,O=C(c1ccc(NC2=NC3CS(=O)(=O)CC3S2)cc1)N1CCc2ccccc2C1 (centres undefined),-0.26%
6,COc1cccc(C(=O)NCc2cn3ccsc3n2)c1,-16.9%
7,COc1ccc2[nH]c(C)c(CCN3C(=O)C4CC=CCC4C3=O)c2c1 (centres undefined),-14.4%
8,CCOC(=O)c1[nH]c(C)c(C(=O)NCCN2CCOCC2)c1C,-3.9%
9,COc1cccc(CNC(=O)CN(c2cc(C)cc(C)c2)S(=O)(=O)c2c(C)noc2C)c1,-6.25%
10,CCC(=NCCc1ccccc1)C1=C(O)CCC1=O,3.04%
11,O=C(CN1CCN(Cc2ccccc2F)C1=O)NCCN1CCOCC1,-2.78%
12,CCOc1ccccc1NC(=O)c1c(NC(=O)CNCc2ccco2)sc2c1CCC2,7.42%
13,O=C1C2CCCN2C(c2ccc(Br)cc2)N1c1ccc(F)cc1 (centres undefined),-4.66%
14,Cc1ccc(O)c(-c2cc(C(F)(F)C(F)F)[nH]n2)c1,-5.95%
15,COc1ccc(Cc2nc(-c3ccc(-n4cccc4)cc3)no2)cc1,0.23%
16,CCN(CC)CCN1C(=O)c2ccccc2NC1c1cccc(F)c1 (centres undefined),-8.46%
17,CCOC(=O)COc1cccc2c(=O)n(CC(=O)N3CCc4ccccc43)ccc12,-10.5%
18,Cc1ccc(S(=O)(=O)/N=C(/Nc2nc(C)cc(C)n2)N2CCOCC2)cc1,-0.825%
19,O=C(COc1ccc(S(=O)(=O)NC2CCCCC2)cc1)N1CCN(c2ccc(F)cc2)CC1,-6.21%
20,COc1ccc(S(=O)(=O)Cc2ccc(C(=O)N3CCc4ccccc4C3)o2)cc1,-5.74%
21,Cc1c(C(=O)NCC(C)C)sc2nc(-c3ccc(F)cc3)cn12,-13.9%
22,CCCN1CCN(C(=O)C2CCN(S(=O)(=O)c3ccc4c(c3)oc(=O)n4C)CC2)CC1,-6.11%
23,COc1ccc(C(=O)/C=C/N2CCCCC2)cc1OC,53.1% (active)
24,CCOCCn1c(CN(Cc2ccccc2)Cc2ccccc2)nc2c1c(=O)n(C)c(=O)n2C,0.79%

# Assay: Restrictive medium S. cerevisiae growth inhibition, OD615, pilot screen of yeast lifespan reduction project, restrictive growth control (AID 706);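 also: modified DeaD lifespan yeast strain shifted to restrictive glucose medium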
# Conditions: OD615, 48 h, at 10 µM, hits give high values
# Procedure, shortened: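 Material: engineered S. cerevisiae DeaD strain / Medium: glucose-based CSMM-D restrictive medium / Compound: single dose of 10 µM compound final, 0.25% DMSO / Timing: 4 h pre-incubation, 48 h exposure at 30 °C / Technique: OD615 absorbance reading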
row,Structure (SMILES),growth inhibition
1,Cc1cc(NC(=O)C2CC(c3ccc(F)cc3)=NO2)no1 (centres undefined),-0.655%
2,CN1CCN(Cc2nc3c(c(=O)n(C)c(=O)n3C)n2CCc2ccccc2)CC1,-4.14%
3,CCOC(=O)c1ccc(NC(=O)CSc2nc3c(c(=O)n2-c2ccccc2OC)SCC3)cc1,-14.6%
4,C=COCCn1c(-c2nonc2N)nc2ccccc21,-3.9%
5,Cc1cc(OCC(=O)Nc2cc(-c3nn4c(C)nnc4s3)ccc2C)ccc1Cl,27.5%
6,O=C(Cn1cc2c(n1)CCCCC2)NCc1ccccc1,0.525%
7,COc1cccc(N2CCN(C(=O)c3ccc4nc(N5CCCCC5)sc4c3)CC2)c1,3.63%
8,CCOC(=O)c1c(C)oc2cc(Br)c(O)c(Br)c12,-14.6%
9,O=C(CSc1ccc2nnc(-c3ccccn3)n2n1)NCc1ccc2c(c1)OCO2,21.4%
10,Cc1ccnc(N2C(=O)c3ccccc3C2Nc2cccc(C)c2C)c1 (centres undefined),-0.8%
11,COc1cccc(/C=C2\N=C(SC)SC2=O)c1OC,-7.18%
12,Cn1c(NC(=O)c2ccc(Cl)cc2Cl)cc(=O)n(C)c1=O,0.265%
13,CC(=O)Nc1cccc(N2C(=O)CC(Cc3ccccc3)C2=O)c1 (centres undefined),-3.32%
14,COC(=O)C(C)NC(=O)C1CCCN1S(=O)(=O)c1cc(C)c(Cl)cc1C (centres undefined),-6.72%
15,Cc1ccc(N(C(=O)CC2NC(=O)NC2=O)C2(C(=O)NC3CCCC3)CCCCC2)cc1 (centres undefined),-19.7%
16,CC1(C)CC(=O)C=C(Nc2ccccc2F)C1,-10.5%
17,COc1ccc(S(=O)(=O)N(C)c2c(C)n(C)n(-c3ccccc3)c2=O)cc1OC,0.325%
18,CCCC(=O)NCCCc1nc2ccccc2n1CCC,-20.1%
19,COc1ccccc1C(=O)n1nc(C)cc1C,-0.83%
20,CC1CCCCN1Cc1nc2c(c(=O)n(C)c(=O)n2C)n1Cc1c(F)cccc1Cl (centres undefined),-6.45%

row,Structure (SMILES),growth inhibition
1,O=C(c1ccc(NC2=NC3CS(=O)(=O)CC3S2)cc1)N1CCc2ccccc2C1 (centres undefined),11.2%
2,COc1cccc(C(=O)NCc2cn3ccsc3n2)c1,4.09%
3,COc1ccc2[nH]c(C)c(CCN3C(=O)C4CC=CCC4C3=O)c2c1 (centres undefined),-15.3%
4,CCOC(=O)c1[nH]c(C)c(C(=O)NCCN2CCOCC2)c1C,-8.41%
5,COc1cccc(CNC(=O)CN(c2cc(C)cc(C)c2)S(=O)(=O)c2c(C)noc2C)c1,-3.9%
6,CCC(=NCCc1ccccc1)C1=C(O)CCC1=O,-0.44%
7,O=C(CN1CCN(Cc2ccccc2F)C1=O)NCCN1CCOCC1,5.44%
8,CCOc1ccccc1NC(=O)c1c(NC(=O)CNCc2ccco2)sc2c1CCC2,-15.1%
9,O=C1C2CCCN2C(c2ccc(Br)cc2)N1c1ccc(F)cc1 (centres undefined),-3.76%
10,Cc1ccc(O)c(-c2cc(C(F)(F)C(F)F)[nH]n2)c1,-19.7%
11,COc1ccc(Cc2nc(-c3ccc(-n4cccc4)cc3)no2)cc1,-11.5%
12,CCN(CC)CCN1C(=O)c2ccccc2NC1c1cccc(F)c1 (centres undefined),1.83%
13,CCOC(=O)COc1cccc2c(=O)n(CC(=O)N3CCc4ccccc43)ccc12,-15.5%
14,Cc1ccc(S(=O)(=O)/N=C(/Nc2nc(C)cc(C)n2)N2CCOCC2)cc1,-15.5%
15,O=C(COc1ccc(S(=O)(=O)NC2CCCCC2)cc1)N1CCN(c2ccc(F)cc2)CC1,-0.445%
16,COc1ccc(S(=O)(=O)Cc2ccc(C(=O)N3CCc4ccccc4C3)o2)cc1,-5.21%
17,Cc1c(C(=O)NCC(C)C)sc2nc(-c3ccc(F)cc3)cn12,-12%
18,CCCN1CCN(C(=O)C2CCN(S(=O)(=O)c3ccc4c(c3)oc(=O)n4C)CC2)CC1,-13.9%
19,COc1ccc(C(=O)/C=C/N2CCCCC2)cc1OC,74.3% (active)
20,CCOCCn1c(CN(Cc2ccccc2)Cc2ccccc2)nc2c1c(=O)n(C)c(=O)n2C,12.6%
